Assay results as given in ChEMBL document CHEMBL1140413, “Synthesis and in vitro evaluation of inhibitors of intestinal cholesterol absorption” (2005).

Columns and labels:
Oryctolagus cuniculus = species on record: Oryctolagus cuniculus; assay: Percent inhibition against cholesterol absorption in brush border membrane vesicle using rabbit small intestine at concentration of 6 uM; format: functional
Summary of the method: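 Cholesterol uptake into brush border membrane vesicles prepared from rabbit whole small intestine, with membrane receptors left intact. Test compounds at a nominal 6 µM; read-out is % inhibition of cholesterol uptake. Average standard deviations ±3% inhibition.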

Cricetinae gen. sp. = assay: Effective dose required for reduction of liver cholesterol ester using 7-day cholesterol-fed hamster model; format: functional; settings: 168 h

## CO[C@H]1O[C@@H](COc2ccc([C@@H]3[C@@H](CC[C@H](O)c4ccc(F)cc4)C(=O)N3c3ccc(F)cc3)cc2)[C@@H](O)[C@H](O)[C@@H]1O
Oryctolagus cuniculus
  inhibition: 13%

## O=C1[C@H](CC[C@H](O)c2ccc(F)cc2)[C@@H](c2ccc(O)cc2)N1c1ccc(F)cc1 [EZETIMIBE]
Cricetinae gen. sp.
  ED50: 0.04 mg/kg/day
Oryctolagus cuniculus
  inhibition: 16%

## O=S(=O)(CC1OC(CO)C(O)C(O)C1O)Oc1ccc([C@@H]2[C@@H](CCC(O)c3ccc(F)cc3)CN2c2ccc(F)cc2)cc1 (stereo partly specified)
Oryctolagus cuniculus
  inhibition: 20%

## O=C(O)[C@H]1O[C@@H](Oc2ccc([C@@H]3[C@@H](CCC(O)c4ccc(F)cc4)C(=O)N3c3ccc(F)cc3)cc2)[C@H](O)[C@H](O)[C@@H]1O (stereo partly specified)
Oryctolagus cuniculus
  inhibition: 19%

## O=C1[C@H](CCCc2ccccc2)[C@@H](c2ccccc2)N1c1ccc(F)cc1 (racemic)
Oryctolagus cuniculus
  inhibition: 2%

## O=C1[C@H](CC[C@H](O)c2ccc(F)cc2)[C@@H](c2ccc(OS(=O)(=O)C[C@@H]3O[C@H](CO)[C@@H](O[C@@H]4O[C@H](CO)[C@@H](O)[C@@H](O)[C@H]4O)[C@@H](O)[C@H]3O)cc2)N1c1ccc(F)cc1
Oryctolagus cuniculus
  inhibition: 41%

## CC(C)(C)Oc1ccc([C@@H]2[C@@H](CCC(O)c3ccc(F)cc3)C(=O)N2c2ccc(F)cc2)cc1 (stereo partly specified)
Oryctolagus cuniculus
  inhibition: 10%

## COc1ccc([C@@H]2[C@@H](CCCc3ccccc3)C(=O)N2c2ccc(OC)cc2)cc1 [SCH-48461]
Cricetinae gen. sp.
  ED50: 2.2 mg/kg/day

## COC1OC(CS(=O)(=O)Oc2ccc(C[C@@H](CCC(O)c3ccc(F)cc3)CNc3ccc(F)cc3)cc2)C(O)C(O)C1O (stereo partly specified)
Oryctolagus cuniculus
  inhibition: 3%

## COC1OC(CS(=O)(=O)Oc2ccc([C@@H]3[C@@H](CCCc4ccc(F)cc4)CN3c3ccc(F)cc3)cc2)C(O)C(O)C1O (stereo partly specified)
Oryctolagus cuniculus
  inhibition: 4%

## CS(=O)(=O)Oc1ccc([C@@H]2[C@@H](CCC(O)c3ccc(F)cc3)C(=O)N2c2ccc(F)cc2)cc1 (stereo partly specified)
Oryctolagus cuniculus
  inhibition: 30%

## CS(=O)(=O)Oc1ccc([C@@H]2[C@@H](CCC(O)c3ccc(F)cc3)CN2c2ccc(F)cc2)cc1 (stereo partly specified)
Oryctolagus cuniculus
  inhibition: 22%

## O=S(=O)(Oc1ccc([C@@H]2[C@@H](CCC(O)c3ccc(F)cc3)CN2c2ccc(F)cc2)cc1)c1ccccc1 (stereo partly specified)
Oryctolagus cuniculus
  inhibition: 19%

## O=C1[C@H](CCC(O)c2ccc(F)cc2)[C@@H](c2ccc(OS(=O)(=O)CC3OC(CO)C(O)C(O)C3O)cc2)N1c1ccc(F)cc1 (stereo partly specified)
Oryctolagus cuniculus
  inhibition: 15%

## O=C1[C@H](CCCc2ccc(F)cc2)[C@@H](c2ccc(OS(=O)(=O)C[C@@H]3O[C@H](CO)[C@@H](O[C@@H]4O[C@H](CO)[C@@H](O)[C@@H](O)[C@H]4O)[C@@H](O)[C@H]3O)cc2)N1c1ccc(F)cc1
Oryctolagus cuniculus
  inhibition: 10%

## COC1OC(CS(=O)(=O)Oc2ccc([C@@H]3[C@@H](CCC(O)c4ccc(F)cc4)C(=O)N3c3ccc(F)cc3)cc2)C(O)C(O)C1O (stereo partly specified)
Oryctolagus cuniculus
  inhibition: 20%

## O=C1[C@H](CC[C@H](O)c2ccc(F)cc2)[C@@H](c2ccc(O[C@@H]3O[C@H](CO)[C@@H](O)[C@@H](O)[C@H]3O)cc2)N1c1ccc(F)cc1
Oryctolagus cuniculus
  inhibition: 14%

## Fc1ccc(N2C[C@H](CCCc3ccccc3)[C@H]2c2ccccc2)cc1 (racemic)
Oryctolagus cuniculus
  inhibition: 2%

## O=C1[C@H](CCC(O)c2ccc(F)cc2)[C@@H](c2ccc(O[C@@H]3O[C@H](CO)[C@@H](O[C@@H]4O[C@H](CO)[C@@H](O)[C@@H](O)[C@H]4O)[C@@H](O)[C@H]3O)cc2)N1c1ccc(F)cc1 (stereo partly specified)
Oryctolagus cuniculus
  inhibition: 27%

## O=C1[C@H](CC[C@H](O)c2ccc(F)cc2)[C@@H](c2ccc(OC[C@@H]3O[C@H](CO)[C@@H](O[C@@H]4O[C@H](CO)[C@@H](O)[C@@H](O)[C@H]4O)[C@@H](O)[C@H]3O)cc2)N1c1ccc(F)cc1
Oryctolagus cuniculus
  inhibition: 28%

## CS(=O)(=O)Oc1ccc(C[C@@H](CCC(O)c2ccc(F)cc2)CNc2ccc(F)cc2)cc1 (stereo partly specified)
Oryctolagus cuniculus
  inhibition: -2%

## O=C1[C@H](CCCc2ccc(F)cc2)[C@@H](c2ccc(O[C@@H]3O[C@H](CO)[C@@H](O[C@@H]4O[C@H](CO)[C@@H](O)[C@@H](O)[C@H]4O)[C@@H](O)[C@H]3O)cc2)N1c1ccc(F)cc1
Oryctolagus cuniculus
  inhibition: 3%

## O=C1[C@H](CCC(O)c2ccc(F)cc2)[C@@H](c2ccc(OS(=O)(=O)c3ccccc3)cc2)N1c1ccc(F)cc1 (stereo partly specified)
Oryctolagus cuniculus
  inhibition: 26%

## O=C1[C@H](CCC(O)c2ccc(F)cc2)[C@@H](c2ccc(OCC3OC(CO)C(O)C(O)C3O)cc2)N1c1ccc(F)cc1 (stereo partly specified)
Oryctolagus cuniculus
  inhibition: 15%

## COC1OC(CS(=O)(=O)Oc2ccc([C@@H]3[C@@H](CCC(O)c4ccc(F)cc4)CN3c3ccc(F)cc3)cc2)C(O)C(O)C1O (stereo partly specified)
Oryctolagus cuniculus
  inhibition: 27%
